Test results as given in ChEMBL document CHEMBL1134606, “Synthesis and structure-activity relationships of a new model of arylpiperazines. 5. Study of the physicochemical influence of the pharmacophore on 5-HT(1a)/alpha(1)-adrenergic receptor affinity: synthesis of a new derivative with mixed 5-HT(1a)/d(2) antagonist properties” (J Med Chem, 2001).

What was measured:
[1] = biological target: T1, Adrenergic receptor alpha-1 (Rattus norvegicus, UniProt P15823+P23944+P43140); test: In vitro binding affinity towards alpha-1 adrenergic receptor using radioligand [3H]prazosin; assay type: protein assay
T1 sequence (P15823 whole entry): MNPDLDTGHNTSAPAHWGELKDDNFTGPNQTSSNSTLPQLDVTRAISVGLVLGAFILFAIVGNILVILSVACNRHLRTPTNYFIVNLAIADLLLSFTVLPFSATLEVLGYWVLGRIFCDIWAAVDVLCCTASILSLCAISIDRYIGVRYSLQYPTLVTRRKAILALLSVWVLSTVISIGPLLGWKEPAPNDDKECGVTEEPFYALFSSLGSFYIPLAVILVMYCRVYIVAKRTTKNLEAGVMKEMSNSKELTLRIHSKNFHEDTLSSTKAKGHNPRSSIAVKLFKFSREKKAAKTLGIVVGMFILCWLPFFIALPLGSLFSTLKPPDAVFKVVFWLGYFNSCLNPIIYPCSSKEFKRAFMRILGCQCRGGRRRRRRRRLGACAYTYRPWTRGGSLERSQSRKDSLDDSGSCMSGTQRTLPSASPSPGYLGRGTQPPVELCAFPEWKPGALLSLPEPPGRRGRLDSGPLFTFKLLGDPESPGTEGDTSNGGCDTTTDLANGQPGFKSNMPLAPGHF
T1 sequence (P23944 whole entry): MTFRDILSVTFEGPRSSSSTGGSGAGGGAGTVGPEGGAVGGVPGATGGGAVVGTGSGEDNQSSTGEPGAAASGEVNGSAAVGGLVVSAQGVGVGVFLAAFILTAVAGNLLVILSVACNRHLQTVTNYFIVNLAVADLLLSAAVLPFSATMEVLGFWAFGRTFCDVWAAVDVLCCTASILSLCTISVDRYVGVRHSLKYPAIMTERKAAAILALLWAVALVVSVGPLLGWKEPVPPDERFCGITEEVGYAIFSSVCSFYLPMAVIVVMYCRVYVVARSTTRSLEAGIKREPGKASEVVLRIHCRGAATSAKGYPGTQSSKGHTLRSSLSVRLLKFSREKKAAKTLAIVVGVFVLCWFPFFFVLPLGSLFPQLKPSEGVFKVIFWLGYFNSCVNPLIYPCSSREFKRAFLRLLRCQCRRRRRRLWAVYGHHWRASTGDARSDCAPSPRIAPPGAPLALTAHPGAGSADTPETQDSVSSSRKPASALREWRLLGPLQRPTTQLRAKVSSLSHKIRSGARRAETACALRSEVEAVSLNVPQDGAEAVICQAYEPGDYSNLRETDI
T1 sequence (P43140 whole entry): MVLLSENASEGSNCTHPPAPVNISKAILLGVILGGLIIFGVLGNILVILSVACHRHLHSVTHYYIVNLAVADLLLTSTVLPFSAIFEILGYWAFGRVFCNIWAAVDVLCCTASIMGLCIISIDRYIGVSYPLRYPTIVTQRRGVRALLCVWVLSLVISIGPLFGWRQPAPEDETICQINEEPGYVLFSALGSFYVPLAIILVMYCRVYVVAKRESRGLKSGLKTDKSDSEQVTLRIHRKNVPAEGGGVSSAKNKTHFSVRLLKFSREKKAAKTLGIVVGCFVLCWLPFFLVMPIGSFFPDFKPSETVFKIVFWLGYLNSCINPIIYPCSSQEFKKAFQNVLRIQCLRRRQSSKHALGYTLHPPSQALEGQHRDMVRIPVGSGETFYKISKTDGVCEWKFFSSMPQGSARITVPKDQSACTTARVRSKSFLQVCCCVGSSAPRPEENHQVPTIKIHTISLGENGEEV
How it was run: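 Cerebral cortex from male Sprague-Dawley rats, membranes (about 250 µg protein) in 50 mM Tris-HCl/10 mM MgCl2 pH 7.4, incubated 30 min at 25 °C with 0.2 nM [3H]prazosin and varied competitor concentrations; 10 µM phentolamine for nonspecific. Triplicates, filtration and scintillation counting; Ki from fitted IC50 by Cheng-Prusoff.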

[2] = biological target: T2, 5-hydroxytryptamine receptor 1A (Rattus norvegicus, UniProt P19327); test: In vitro binding affinity towards 5-hydroxytryptamine 1A receptor was determined using radioligand [3H]-8-OH-DPAT
T2 sequence (P19327 whole entry): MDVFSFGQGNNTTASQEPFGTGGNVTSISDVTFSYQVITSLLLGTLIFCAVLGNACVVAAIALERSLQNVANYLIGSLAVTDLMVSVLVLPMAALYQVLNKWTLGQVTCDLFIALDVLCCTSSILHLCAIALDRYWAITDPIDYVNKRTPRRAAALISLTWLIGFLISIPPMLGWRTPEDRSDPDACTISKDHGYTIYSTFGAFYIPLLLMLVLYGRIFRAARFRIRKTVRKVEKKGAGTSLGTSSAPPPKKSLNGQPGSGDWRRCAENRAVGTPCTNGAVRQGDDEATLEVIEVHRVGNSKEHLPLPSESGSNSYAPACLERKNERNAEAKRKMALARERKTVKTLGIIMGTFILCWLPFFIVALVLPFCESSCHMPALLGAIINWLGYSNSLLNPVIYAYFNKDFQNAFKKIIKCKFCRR
How it was run: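 Rat (male Sprague-Dawley) cerebral cortex membranes, about 1 mg protein, incubated 15 min at 37 °C with 0.6 nM [3H]8-OH-DPAT plus competitor in 50 mM Tris-HCl with 10 nM clonidine and 30 nM prazosin, pH 7.4. Nonspecific binding with 10 µM 5-HT. Triplicates; GF/B filtration, scintillation counting; IC50 curve fit, Ki by Cheng-Prusoff; 2-4 experiments.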

[3] = biological target: 5-hydroxytryptamine receptor 3A (Rattus norvegicus) (UniProt P35563); test: In vitro binding affinity towards 5-hydroxytryptamine 3 receptor was determined
5-hydroxytryptamine receptor 3A (Rattus norvegicus), sequence (P35563 whole entry, looked up): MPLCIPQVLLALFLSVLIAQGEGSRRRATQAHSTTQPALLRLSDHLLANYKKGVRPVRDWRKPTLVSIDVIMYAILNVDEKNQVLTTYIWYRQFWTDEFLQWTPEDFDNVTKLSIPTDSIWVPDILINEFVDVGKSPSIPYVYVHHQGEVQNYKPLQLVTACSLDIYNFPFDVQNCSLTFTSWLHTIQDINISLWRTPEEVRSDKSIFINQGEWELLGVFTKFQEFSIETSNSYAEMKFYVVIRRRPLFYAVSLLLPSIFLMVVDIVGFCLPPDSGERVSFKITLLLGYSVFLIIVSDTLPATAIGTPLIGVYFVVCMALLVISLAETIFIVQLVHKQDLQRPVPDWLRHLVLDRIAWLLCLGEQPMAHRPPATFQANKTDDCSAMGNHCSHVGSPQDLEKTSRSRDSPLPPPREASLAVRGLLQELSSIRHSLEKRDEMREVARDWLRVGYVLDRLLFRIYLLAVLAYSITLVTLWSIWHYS

[4] = biological target: 5-hydroxytryptamine receptor 2A (Rattus norvegicus) (UniProt P14842); test: In vitro binding affinity towards 5-hydroxytryptamine 2A receptor was determined
5-hydroxytryptamine receptor 2A (Rattus norvegicus), sequence (P14842 whole entry, looked up): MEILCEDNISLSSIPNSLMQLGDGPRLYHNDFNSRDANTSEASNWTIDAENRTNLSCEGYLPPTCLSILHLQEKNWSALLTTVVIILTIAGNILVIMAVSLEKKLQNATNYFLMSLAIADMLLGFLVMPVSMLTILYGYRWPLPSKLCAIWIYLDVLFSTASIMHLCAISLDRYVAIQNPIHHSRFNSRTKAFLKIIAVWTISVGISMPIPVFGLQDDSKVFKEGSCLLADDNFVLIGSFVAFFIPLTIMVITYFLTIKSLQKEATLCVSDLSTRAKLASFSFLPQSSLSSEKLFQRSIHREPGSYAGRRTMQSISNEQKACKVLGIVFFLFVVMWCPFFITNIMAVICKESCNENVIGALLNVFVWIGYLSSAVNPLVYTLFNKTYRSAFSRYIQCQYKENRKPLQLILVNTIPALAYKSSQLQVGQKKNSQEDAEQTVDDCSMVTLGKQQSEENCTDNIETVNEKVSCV

[5] = biological target: 5-hydroxytryptamine receptor 4 (Rattus norvegicus); test: In vitro binding affinity towards 5-HT4 receptor was determined
[6] = biological target: D(2) dopamine receptor (Rattus norvegicus) (UniProt P61169); test: In vitro binding affinity towards D2 receptor was determined
D(2) dopamine receptor (Rattus norvegicus), sequence (P61169 whole entry, looked up): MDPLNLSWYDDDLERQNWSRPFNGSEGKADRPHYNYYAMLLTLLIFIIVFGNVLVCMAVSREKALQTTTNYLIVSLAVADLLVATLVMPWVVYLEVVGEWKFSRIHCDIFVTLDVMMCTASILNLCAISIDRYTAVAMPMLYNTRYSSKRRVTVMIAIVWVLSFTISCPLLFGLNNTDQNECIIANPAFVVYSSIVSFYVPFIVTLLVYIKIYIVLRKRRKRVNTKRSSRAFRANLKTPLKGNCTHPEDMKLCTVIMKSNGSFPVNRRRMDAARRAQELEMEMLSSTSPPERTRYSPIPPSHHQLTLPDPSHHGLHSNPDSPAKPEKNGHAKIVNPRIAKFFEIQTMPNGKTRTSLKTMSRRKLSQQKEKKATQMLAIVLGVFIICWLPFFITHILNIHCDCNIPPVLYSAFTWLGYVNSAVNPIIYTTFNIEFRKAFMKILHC

| Ki [1] | Ki [2] | SMILES | other results |
| --- | --- | --- | --- |
| > 10000 nM | > 1000 nM | CC(C)C(=O)Nc1cccc(N2CCN(CCCN3C(=O)C4CCCCN4C3=O)CC2)c1.Cl (stereo not drawn) | – |
| 30 nM | 11 nM | CCCCOc1ccccc1N1CCN(CCCN2C(=O)C3CCCN3C2=O)CC1.Cl (stereo not drawn) | – |
| 29 nM | 27 nM | Cc1ccccc1N1CCN(CCCCN2CC(=O)N3CCCCC3C2=O)CC1.Cl (stereo not drawn) | – |
| 23 nM | 27 nM | Cc1ccccc1N1CCN(CCCN2CC(=O)N3CCCC3C2=O)CC1.Cl (stereo not drawn) | – |
| 95 nM | 3.6 nM | Cl.O=C1C2CCCN2C(=O)CN1CCCCN1CCN(c2cccc(C(F)(F)F)c2)CC1 (stereo not drawn) | – |
| > 10000 nM | 169 nM | CC(C)C(=O)Nc1cccc(N2CCN(CCCCN3CC(=O)N4CCCCC4C3=O)CC2)c1.Cl (stereo not drawn) | – |
| 0.4 nM | 1.2 nM | CCCCOc1ccccc1N1CCN(CCCCN2C(=O)C3CCCCN3C2=O)CC1.Cl (stereo not drawn) | – |
| 51 nM | 3.9 nM | CCCOC(=O)c1ccccc1N1CCN(CCCCN2C(=O)C3CCCN3C2=O)CC1.Cl (stereo not drawn) | – |
| 41 nM | 60 nM | CCCOC(=O)c1ccccc1N1CCN(CCCN2C(=O)C3CCCCN3C2=O)CC1.Cl (stereo not drawn) | – |
| > 1000 nM | > 1000 nM | CCCNC(=O)c1ccccc1N1CCN(CCCCN2CC(=O)N3CCCC3C2=O)CC1.Cl (stereo not drawn) | – |
| 28 nM | 8.6 nM | COc1ccccc1N1CCN(CCCCN2CC(=O)N3CCCC3C2=O)CC1.Cl (stereo not drawn) | – |
| 8 nM | 3.7 nM | Cl.N#Cc1ccccc1N1CCN(CCCCN2C(=O)C3CCCN3C2=O)CC1 (stereo not drawn) | – |
| 79 nM | 110 nM | CCCCOc1ccccc1N1CCN(CCCN2CC(=O)N3CCCCC3C2=O)CC1.Cl (stereo not drawn) | – |
| > 1000 nM | 326 nM | CC(C)C(=O)Nc1cccc(N2CCN(CCCN3CC(=O)N4CCCC4C3=O)CC2)c1.Cl (stereo not drawn) | – |
| 28 nM | 31 nM | Cl.N#Cc1ccccc1N1CCN(CCCN2CC(=O)N3CCCC3C2=O)CC1 (stereo not drawn) | – |
| 215 nM | 80 nM | Cl.Nc1cccc(N2CCN(CCCCN3C(=O)C4CCCCN4C3=O)CC2)c1 (stereo not drawn) | – |
| 16 nM | 126 nM | COc1ccccc1N1CCN(CCCN2CC(=O)N3CCCCC3C2=O)CC1.Cl (stereo not drawn) | – |

| Ki [1] | Ki [2] | SMILES | other results |
| --- | --- | --- | --- |
| 5.3 nM | 134 nM | Cc1ccccc1N1CCN(CCCN2C(=O)C3CCCCN3C2=O)CC1.Cl (stereo not drawn) | – |
| 561 nM | 24 nM | CCCOC(=O)c1ccccc1N1CCN(CCCCN2CC(=O)N3CCCCC3C2=O)CC1.Cl (stereo not drawn) | – |
| > 1000 nM | > 1000 nM | CCCNC(=O)c1ccccc1N1CCN(CCCN2C(=O)C3CCCN3C2=O)CC1.Cl (stereo not drawn) | – |
| > 1000 nM | > 1000 nM | Cl.Nc1cccc(N2CCN(CCCN3C(=O)C4CCCN4C3=O)CC2)c1 (stereo not drawn) | – |
| 26 nM | – | CCCOC(=O)c1ccccc1N1CCN(CCCN2CC(=O)N3CCCC3C2=O)CC1.Cl (stereo not drawn) | – |
| 10 nM | 16 nM | Cc1ccccc1N1CCN(CCCCN2C(=O)C3CCCN3C2=O)CC1.Cl (stereo not drawn) | – |
| 27 nM | 14 nM | Cl.N#Cc1ccccc1N1CCN(CCCCN2CC(=O)N3CCCCC3C2=O)CC1 (stereo not drawn) | – |
| > 1000 nM | 341 nM | CCCNC(=O)c1ccccc1N1CCN(CCCCN2C(=O)C3CCCCN3C2=O)CC1.Cl (stereo not drawn) | – |
| 13 nM | 33 nM | Cl.N#Cc1ccccc1N1CCN(CCCN2C(=O)C3CCCCN3C2=O)CC1 (stereo not drawn) | – |
| > 1000 nM | > 10000 nM | CCCNC(=O)c1ccccc1N1CCN(CCCN2CC(=O)N3CCCCC3C2=O)CC1.Cl (stereo not drawn) | – |
| > 10000 nM | 27 nM | CCS(=O)(=O)Nc1cccc(N2CCN(CCCCN3C(=O)C4CCCN4C3=O)CC2)c1.Cl (stereo not drawn) | Ki [3]: > 1000 nM; Ki [4]: > 1000 nM; Ki [5]: > 1000 nM; Ki [6]: 22 nM |
| 29 nM | 33 nM | Cl.O=C1C2CCCN2C(=O)N1CCCN1CCN(c2cccc(Br)c2)CC1 (stereo not drawn) | – |
| > 10000 nM | – | CC(C)C(=O)Nc1cccc(N2CCN(CCCCN3C(=O)C4CCCN4C3=O)CC2)c1.Cl (stereo not drawn) | – |
| 252 nM | 214 nM | Cl.O=C1C2CCCCN2C(=O)CN1CCCN1CCN(c2cccc(C(F)(F)F)c2)CC1 (stereo not drawn) | – |
| 5.3 nM | 4 nM | Cl.O=C1C2CCCCN2C(=O)N1CCCCN1CCN(c2cccc(Br)c2)CC1 (stereo not drawn) | – |
| 18 nM | 6.5 nM | CCCCOc1ccccc1N1CCN(CCCCN2CC(=O)N3CCCC3C2=O)CC1.Cl (stereo not drawn) | – |
